Assay results taken from ChEMBL document CHEMBL3826910, “Discovery of 3-(5'-Substituted)-Benzimidazole-5-(1-(3,5-dichloropyridin-4-yl)ethoxy)-1H-indazoles as Potent Fibroblast Growth Factor Receptor Inhibitors: Design, Synthesis, and Biological Evaluation” (J Med Chem, 2016).
Active and inactive are the calls of the source. No cut-off for these calls is given here.

What was measured:
[1] = Volume of distribution at steady state in Sprague-Dawley rat at 1 mg/kg, iv; type: ADME, organism-based; settings: in vivo, read-out: Vdss
[2] = target: Vascular endothelial growth factor receptor 2 (Homo sapiens, UniProt P35968); experiment: Inhibition of recombinant human VEGFR2 using poly (Glu, Tyr) 4:1 as substrate after 60 mins by ELISA
Sequence of Vascular endothelial growth factor receptor 2 (P35968 whole entry): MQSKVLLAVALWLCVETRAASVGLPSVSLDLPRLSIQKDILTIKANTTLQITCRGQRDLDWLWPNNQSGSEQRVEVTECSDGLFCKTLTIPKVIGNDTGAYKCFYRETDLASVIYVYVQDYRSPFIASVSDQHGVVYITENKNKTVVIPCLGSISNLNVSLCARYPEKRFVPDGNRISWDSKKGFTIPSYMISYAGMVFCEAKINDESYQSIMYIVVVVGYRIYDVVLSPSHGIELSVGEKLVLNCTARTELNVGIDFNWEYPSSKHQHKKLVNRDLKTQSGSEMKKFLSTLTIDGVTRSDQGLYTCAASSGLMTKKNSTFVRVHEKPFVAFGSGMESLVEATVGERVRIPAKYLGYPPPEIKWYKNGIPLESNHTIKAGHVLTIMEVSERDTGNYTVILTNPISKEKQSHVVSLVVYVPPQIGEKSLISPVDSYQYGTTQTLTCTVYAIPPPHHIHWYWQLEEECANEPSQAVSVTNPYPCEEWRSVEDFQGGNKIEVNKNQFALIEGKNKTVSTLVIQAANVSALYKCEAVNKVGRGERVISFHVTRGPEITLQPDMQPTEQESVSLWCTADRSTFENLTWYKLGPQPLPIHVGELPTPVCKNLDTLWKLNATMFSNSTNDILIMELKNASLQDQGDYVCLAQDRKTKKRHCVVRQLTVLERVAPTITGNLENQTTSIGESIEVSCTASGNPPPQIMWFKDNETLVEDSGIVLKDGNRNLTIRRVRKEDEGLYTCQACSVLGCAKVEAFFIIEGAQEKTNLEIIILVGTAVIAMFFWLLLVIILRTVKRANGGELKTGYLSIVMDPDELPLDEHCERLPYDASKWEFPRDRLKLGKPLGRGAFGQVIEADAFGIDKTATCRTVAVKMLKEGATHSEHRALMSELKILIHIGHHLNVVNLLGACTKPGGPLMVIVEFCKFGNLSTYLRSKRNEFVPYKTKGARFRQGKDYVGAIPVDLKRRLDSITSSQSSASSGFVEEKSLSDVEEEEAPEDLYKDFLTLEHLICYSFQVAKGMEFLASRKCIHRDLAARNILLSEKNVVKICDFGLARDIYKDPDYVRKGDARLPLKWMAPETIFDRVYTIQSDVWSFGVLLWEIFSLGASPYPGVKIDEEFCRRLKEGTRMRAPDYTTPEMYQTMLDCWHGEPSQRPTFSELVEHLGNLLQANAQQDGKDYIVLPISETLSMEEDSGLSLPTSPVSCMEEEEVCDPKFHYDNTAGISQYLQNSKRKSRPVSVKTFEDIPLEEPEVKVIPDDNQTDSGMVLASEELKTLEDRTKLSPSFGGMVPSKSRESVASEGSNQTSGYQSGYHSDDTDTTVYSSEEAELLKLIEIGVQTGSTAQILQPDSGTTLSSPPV

[3] = Cmax in Sprague-Dawley rat at 5 mg/kg, po; type: ADME, organism-based; design: dose 5 mg/kg, route oral; settings: in vivo
Outline: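 Male SD rats (n = 3) dosed orally by gavage at 5 mg/kg as a suspension in 0.5% CMC-Na. Quantified by LC-MS/MS. An IV arm (1 mg/kg) was run in parallel.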

[4] = Half life in Sprague-Dawley rat at 1 mg/kg, iv; type: ADME, organism-based; settings: in vivo
[5] = target: T1, Receptor-type tyrosine-protein kinase FLT3 (Homo sapiens, UniProt P36888); experiment: Inhibition of recombinant human Flt3 using poly (Glu, Tyr) 4:1 as substrate after 60 mins by ELISA
T1 sequence (P36888 whole entry): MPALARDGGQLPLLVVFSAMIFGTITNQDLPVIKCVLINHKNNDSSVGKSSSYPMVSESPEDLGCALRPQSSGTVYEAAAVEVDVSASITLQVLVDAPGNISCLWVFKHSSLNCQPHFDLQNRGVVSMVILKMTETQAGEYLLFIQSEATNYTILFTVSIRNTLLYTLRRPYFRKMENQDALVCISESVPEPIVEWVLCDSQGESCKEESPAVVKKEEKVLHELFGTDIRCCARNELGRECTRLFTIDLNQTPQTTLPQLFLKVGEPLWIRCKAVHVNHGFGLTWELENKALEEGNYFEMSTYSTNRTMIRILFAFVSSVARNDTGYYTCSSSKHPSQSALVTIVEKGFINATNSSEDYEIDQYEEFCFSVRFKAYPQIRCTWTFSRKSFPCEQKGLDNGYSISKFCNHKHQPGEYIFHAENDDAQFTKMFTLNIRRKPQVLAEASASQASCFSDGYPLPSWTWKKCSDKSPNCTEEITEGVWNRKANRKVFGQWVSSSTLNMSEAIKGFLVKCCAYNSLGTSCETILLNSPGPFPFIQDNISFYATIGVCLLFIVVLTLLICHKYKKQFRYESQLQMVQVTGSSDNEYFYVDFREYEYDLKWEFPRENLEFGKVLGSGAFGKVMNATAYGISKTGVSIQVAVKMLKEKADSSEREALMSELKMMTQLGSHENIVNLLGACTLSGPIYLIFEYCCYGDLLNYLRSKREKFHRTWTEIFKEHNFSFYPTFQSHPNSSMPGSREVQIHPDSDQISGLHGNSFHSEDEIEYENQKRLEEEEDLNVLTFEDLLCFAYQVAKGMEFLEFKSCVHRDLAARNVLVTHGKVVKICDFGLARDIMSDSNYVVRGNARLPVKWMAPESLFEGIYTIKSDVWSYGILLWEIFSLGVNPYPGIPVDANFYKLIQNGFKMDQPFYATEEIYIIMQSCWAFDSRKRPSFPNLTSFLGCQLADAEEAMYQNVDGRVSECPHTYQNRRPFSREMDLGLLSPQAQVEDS
Outline: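 Purified recombinant kinases tested by ELISA on plates pre-coated with 20 µg/mL poly(Glu,Tyr) 4:1. Reaction run 60 min at 37 °C. Read-out: PY99 anti-phosphotyrosine antibody, HRP anti-mouse IgG and o-phenylenediamine/H2O2, with A490 measured. IC50 from inhibition curves, two independent experiments.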

[6] = target: Fibroblast growth factor receptor 1 (Homo sapiens, UniProt P11362); experiment: Inhibition of FGFR1 in human KG1 cells assessed as reduction of PLCgamma phosphorylation at 0.1 to 10 nM after 2 hrs by Western blot method; type: cell-based; settings: KG-1
Sequence of Fibroblast growth factor receptor 1 (P11362 22-822 limits assumed): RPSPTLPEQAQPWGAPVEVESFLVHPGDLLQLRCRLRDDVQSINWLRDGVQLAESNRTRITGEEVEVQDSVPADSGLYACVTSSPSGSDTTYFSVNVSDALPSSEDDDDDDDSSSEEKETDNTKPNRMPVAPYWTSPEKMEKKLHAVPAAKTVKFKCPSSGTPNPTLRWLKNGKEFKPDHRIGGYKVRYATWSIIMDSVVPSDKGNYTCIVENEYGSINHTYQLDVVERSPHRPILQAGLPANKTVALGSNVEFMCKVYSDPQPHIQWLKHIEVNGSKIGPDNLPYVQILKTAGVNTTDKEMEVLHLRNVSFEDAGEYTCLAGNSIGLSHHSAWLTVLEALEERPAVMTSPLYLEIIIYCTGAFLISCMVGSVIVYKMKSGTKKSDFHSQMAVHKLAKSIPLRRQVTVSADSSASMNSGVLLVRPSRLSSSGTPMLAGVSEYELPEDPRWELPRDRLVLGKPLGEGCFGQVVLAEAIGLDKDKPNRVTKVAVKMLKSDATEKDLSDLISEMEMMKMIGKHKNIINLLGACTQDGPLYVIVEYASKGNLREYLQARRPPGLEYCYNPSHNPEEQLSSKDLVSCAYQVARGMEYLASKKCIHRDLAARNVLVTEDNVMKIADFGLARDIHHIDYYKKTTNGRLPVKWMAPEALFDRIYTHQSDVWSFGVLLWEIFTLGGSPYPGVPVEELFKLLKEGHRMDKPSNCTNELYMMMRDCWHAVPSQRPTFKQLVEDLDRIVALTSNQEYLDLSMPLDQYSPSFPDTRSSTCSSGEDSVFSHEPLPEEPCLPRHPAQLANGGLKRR
Outline: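 KG-1 cells treated at indicated concentrations for 2 h, then lysed in 1× SDS sample buffer. Lysates run on 10% SDS-PAGE, transferred to nitrocellulose, and probed for phospho-FGFR, PLCγ and Erk. Detection by enhanced chemiluminescence.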

Vd [1]: 5.8 L/kg
IC50 [2]: 7.5 nM
Cmax [3]: 97.2 ng/mL
half-life [4]: 2 h
IC50 [5]: > 100 nM
inhibition [6]: Active
SMILES: C[C@@H](Oc1ccc2[nH]nc(-c3nc4cc(N5CCN(C)CC5)ccc4[nH]3)c2c1)c1c(Cl)cncc1Cl
